Sequences and labels used below:
B1: tRNA (parent)
chain: GUUCCGUUGGCGUAAUGGUAACGCGUCUCCCUCCUAAGGAGAAGACUGCGGGUUCGAGUCCCGUACGGAACG

Fewer inactive variants are shown than the library holds.

In this series the parent is B1. Put plainly: yeast fitness relative to wild type (ratio to wild type); higher = fitter; tRNA-Arg(CCU), competitive growth, 37 C, YPD. In outline: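 Variants of the tRNA-Arg(CCU) gene were chemically synthesised with a 3% per-site mutation rate across 69 sites and placed at the native genomic locus in Saccharomyces cerevisiae. Six parallel replicates of the pooled strains were competed in YPD at 37°C for 24 hours, and gene amplicons from the start and end populations were read by 100-nucleotide paired-end sequencing. Darwinian fitness relative to wild type was derived from changes in genotype frequencies. Genotypes required ≥ 100 starting reads, and estimates < 0.5 were set to 0.5.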
Take GUUCCGUUGGUGUAAUGGUAAGGCGUCUCCCUCCUAAGGAGAAGACUGCGGGUUCGUGUCCCGUACGGAACG [C11U C22G A57U]: the yeast fitness is at most 0.5.
The same measure for GUUCCGUUGGUGUAAUGGUAAGGCGUCUCCCUCCUAAGGAGAAGACUGCGGGUUCGGGUCCCGUACGGAACG [C11U C22G A57G]: 0.586.
The same measure for GUUCCGUUGGUGUAAUGGUAAGGCGUCUCCCUCCUGAGGAGAAGACUGCGGGUUCGAGUCCCGUUCGGAACG [C11U C22G A36G A65U]: 0.554; for GUUCCGUUGGUGUAAUGGUAACGGGUCUUCCUCCUAAGGAGAAGACUGCAGGUUCGACUCCCAUAUGGAACG [C11U C24G C29U G50A G58C G63A C66U]: at most 0.5.
As for GUUCCGUUGGUGUAAUGGUAACGCGUCUCCCUCCUAAGGAGAAGACUGCGGGUUCGAGUCCCGUACGGAUCG [C11U A70U], the figure is 0.88.
As for GUUCCGUUGGUGUAAUGGUAACGCGUCUCCCUCCUAAGGAGAAGACUGCGGGUUCGAGUCCCGUACGGACCG [C11U A70C], the yeast fitness came out at 0.898.
As for GUUCCGUUGGUGUAAUGGUAACGGGUCUCCCUACUAAGGCGAAGACUGCCGGUUCGAGUCCCGUACGGAACG [C11U C24G C33A A40C G50C], the figure is at most 0.5; as for GUUCCGUUGGUGUAAUGGUAACGCGUCUCCCUCCUAAGGAGAAGACUGCGGGUUCGAGUCCCGUGCGGAUCG [C11U A65G A70U], 0.606.
As for GUUCCGUUGGUGUAAUGGUAACGCGUCUCCCUCCUAAGGAGAAGACUGCGGGUUCGGGUCUCGUACGGAACG [C11U A57G C61U], the figure is at most 0.5.
As for GUUCCGUUGGUGUAAUGGUAACGCGUCUCCCUCCUAAGGAGAAGACUGCGGGUUCGGGUCACGUACGGAACG [C11U A57G C61A], the figure is at most 0.5.
For the variant GUUCCGUUGGUGUAAUGGUAACGCGUCUCCCUCCUAAGGAGAAGACUGCGGGUUCGCGUCCCAUACGGAACG [C11U A57C G63A], the yeast fitness was at most 0.5.
Turning to GUUCCGUUGGUGUAAUGGUAAUGCGUCUCCCUCCUAAGGAGAAGACUGCGGGUUCGAAUCCCGUAUGGAACG [C11U C22U G58A C66U], the yeast fitness worked out at 0.532.
Regarding GUUCCGUUGGUGUAAUGGUAACGGGUCUCCCUCCUAAGGAGAAGACAGCGGGUUCGAGUCCCGUACGGAACG [C11U C24G U47A], the yeast fitness is 0.565.
For the variant GUUCCGUUGGUGUAAUGGUAACGAGUCUCCUUUCUAUGGAGAAGACUACGGGUUCGAGUCCCGUACAGAACG [C11U C24A C31U C33U A37U G48A G67A], the yeast fitness is at most 0.5.
In the case of GUUCCGUUGGUGUAAUGGUAACGGGUCUCCCUCCUAAGGAGAAGACUGCGGGUUCGAGUCACGUACGGAACG [C11U C24G C61A], the yeast fitness worked out at 0.569.
As for GUUCCGUUGGUGUAAUGGUAACGCGUCUCCCUCCUAAGGAGAAGACUGCGGGUUCGGGUCCCGUACGGUACG [C11U A57G A69U], the figure is 0.718; as for GUUCCGUUGGUGUAAUGGUAACGAGUCUCCCUCUUAUGCUGAAGACUGCGGAUUGGAGUCCCGUACGGAACG [C11U C24A C34U A37U G39C A40U G52A C55G], at most 0.5; as for GUUCCGUUGGUGUAAUGGUAACGCGUCUCCCUCCUAAGGAGAAGACUGCGGGUUCGAGUCCCGUUAGGAACG [C11U A65U C66A], at most 0.5.
As for GUUCCGUUGGUGUAAUGGUAAGGCGUCUCCCUCCUAAGGAGAAGACUGCGGGUUCGAAUCUCGUACGGAACG [C11U C22G G58A C61U], the figure is 0.608; as for GUUCCGUUGGUGUAAUGGUAAGGCGUCUCCCUCCUAAGGAGAAGACUGCGGGUUCGAGUCCCGUGCGGAACG [C11U C22G A65G], 0.731; as for GUUCCGUUGGUGUAAUGGUAACGGGUCUCCCUCCUAAGGAGAAGACUGCGGGUUCGAGUCCCGUACGGAACG [C11U C24G], 0.614.
As for GUUCCGUUGGUGUAAUGGUAAUGCGUCUCCCUCCUAAGGAGAAGACUGCGGGUUUGAGUCCCGUACGGAACG [C11U C22U C55U], the figure is 0.681; as for GUUCCGUUGGUGUAAUGGUAAGGCGUCUCCCUCCUAAGGAGAAGACUGCGGGUUCGAGUCCUGUACGGACCG [C11U C22G C62U A70C], at most 0.5; as for GUUCCGUUGGUGUAAUGGUAAAGGGUCUCCCUCCUGAGCAGAAGACUGCGGGUUUGAGUCCCGUAUGGAACG [C11U C22A C24G A36G G39C C55U C66U], at most 0.5.
On to GUUCCGUUGGUGUAAUGGUAACGCGUCUCCCUCCUAAGGAGAAGACUGCGGGUUCGAGUCCCGUUCGGCACG [C11U A65U A69C], for which the yeast fitness came out at 0.588.
As for GUUCCGUUGGUGUAAUGGUAAUGUGUCUCCCUCCUAAGGAAAAGACUGCGGGUUCGAGUCCCGUCCGGAACG [C11U C22U C24U G41A A65C], the figure is at most 0.5; as for GUUCCGUUGGUGUAAUGGUAAGGCGUCUCCCUCCUAAGGCAAAGACAGCGGGCUCGAGUCCCGUACCGAACG [C11U C22G A40C G41A U47A U53C G67C], at most 0.5.
As for GUUCCGUUGGUGUAAUGGUAAUGUGUCUCCCUCCUAAGGAGAAGACUGCGGGUUCGAGUCCCGUACGGAACG [C11U C22U C24U], the figure is 0.56; as for GUUCCGUUGGUGUAAUGGUAAGGCGUCUCCCUCCUAAGGAGAAGACUGCGGGUUCGAGUCCCGUACGGCACG [C11U C22G A69C], 0.653; as for GUUCCGUUGGUGUAAUGGUAACGCGUCUCCCUCCUAAGGAGAAGACUGCGGGUUCGAGUCCCGUACGGCUCG [C11U A69C A70U], 0.814.
GUUCCGUUGGUGUAAUGGUAACGCGUCUCCCUCCUAAGGAGAAGACUGCGGGUUCGAGUCCCGUUCGGAACG [C11U A65U]: the yeast fitness came to 0.923.
The same measure for GUUCCGUUGGUGUAAUGGUAACGCGUCUCCCUCCUAAGGAGAAGACUGCGGGUUCGAGUCCCGUCCGGAACG [C11U A65C]: 0.933; for GUUCCGUUGGUGUAAUGGUAACGCGUCUCCCUCCUAAGGAGAAGACUGCGGGUUCGAGUCCCGUGCGGAACG [C11U A65G]: 0.935.
In the case of GUUCCGUUGGUGUAAUGGUAAUGCGUCUCCCUCCUAAGGAGAAGACUGCGGGUUCGAGUCCCGUACAGAACG [C11U C22U G67A], the yeast fitness came out at 0.586.
The same measure for GUUCCGUUGGUGUAAUGGUAACGAGUCUCCCUCCUAAGGAGAAGACUGCGGGUUCGAGUCCCGUACGGAUCG [C11U C24A A70U]: at most 0.5; for GUUCCGUUGGUGUAAUGGUAAGGCGUCUCCCUCCUACGGAGGAAACUGCGGGUUCGAGUCCCGUACGGAACG [C11U C22G A37C A42G G44A]: at most 0.5; for GUUCCGUUGGUGUAAUGGUAAGGCGUCUCCCUCCUAAGGAGAAGACUGCGGCUUCUAGUCCCGUACGGAACG [C11U C22G G52C G56U]: at most 0.5.

The record behind these values is the RNAGym collection of RNA variant scans (doi:10.1126/science.aae0568).
